Source: PubChem BioAssay (several laboratories)
Compounds with a hit are over-represented: about 3.7% of the library has one in this group of screens.
Calpain2 inh: inhibitors of pig calpain II. 0.37% of 220,000 active. inhibition, % at 16 µM. AID 1236. purified calpain II, fluorogenic peptide substrate, 30 min;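 active = inhibition above about 50%, limit read from the data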
Cl transport mod: modulates chloride dependent transport by human KCC2; B-score of Tl+ flux slope (higher = more flux/activation; lower = inhibition) at 10 µM; KCC2 cells, thallium flux FluoZin-2 fluorescence; 2.2% of 190,000 active;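 active = thallium flux slope and its plate-corrected score both differing from the plate sample mean at a set confidence after two filtering rounds, in either direction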;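 also: slope of fluorescence scaled to starting intensity during 10 to 20 s after thallium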
PKD1 inh: inhibitors of human PKD1 kinase; PKD1 kinase fluorescence polarization assay; Q15139; inhibition, % (test concentration not listed); 0.056% of 200,000 active; in the data active = inhibition above about 50%
ROMK mod: modulates human ROMK potassium channel activity. P48048. B-score at 10 µM. Tet-inducible ROMK, thallium flux fluorescence; actives lie on both sides. 2% of 130,000 active;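 active = signal ratio slope over the read window, or its plate-corrected B-score, at least 3 SD from the plate mean, either direction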;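 also: B-score of the F/F0 ratio slope over 7 to 12 s after thallium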
Mdm2 ligase inh: inhibitors of human Mdm2 E3 ubiquitin ligase | Q00987 | cell-based MDM2 ubiquitination luciferase reporter, 2 h; 0 = plate control, 100 = twice control, blank-subtracted | signal enhancement, % at 5 µM | 0.11% of 210,000 active;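 active = signal enhancement of 30% or more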;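 also: luminescence tracks abundance of the self-degrading MDM2-luciferase fusion protein; higher signal means inhibition of MDM2 E3 ligase activity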
Target sequence (Q00987 whole entry, looked up, the tested form may be a part): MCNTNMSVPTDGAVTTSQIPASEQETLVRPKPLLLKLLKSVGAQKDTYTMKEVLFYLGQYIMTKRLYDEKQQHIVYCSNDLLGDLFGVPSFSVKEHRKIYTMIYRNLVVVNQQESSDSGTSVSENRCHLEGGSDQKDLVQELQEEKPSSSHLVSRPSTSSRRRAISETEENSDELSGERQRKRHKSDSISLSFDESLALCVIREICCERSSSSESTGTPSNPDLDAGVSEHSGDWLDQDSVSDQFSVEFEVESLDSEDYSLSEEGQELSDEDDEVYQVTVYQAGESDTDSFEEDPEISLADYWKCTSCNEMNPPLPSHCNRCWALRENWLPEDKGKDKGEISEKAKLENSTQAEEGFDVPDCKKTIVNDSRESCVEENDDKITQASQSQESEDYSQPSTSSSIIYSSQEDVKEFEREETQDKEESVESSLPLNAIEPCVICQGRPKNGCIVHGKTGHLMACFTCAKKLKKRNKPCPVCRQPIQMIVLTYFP
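test system = mammalian cells stably expressing self-ubiquitinating, self-degrading MDM2 E3–luciferase fusion | quantity = 2000 cells/well | incubation = cell settling 4 h, compound treatment 2 h, both 37 °C | signal = luminescence with SteadyLite reagent, 15 min at room temperature | evaluation = % enhancement relative to plate controls after blank subtraction | benchmarks = plate controls and plate blanks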
Arbovirus anti: blocks arbovirus infection. arbovirus infection cell-based antiviral screen. 0.37% of 200,000 active. inhibition, % at 10 µM. AID 1251; in the data active = inhibition above about 30%
* marks the source's active call; other numbers are inactive results; i = inactive; / = no result shown.

SMILES | Calpain2 inh | Cl transport mod | PKD1 inh | ROMK mod | Mdm2 ligase inh | Arbovirus anti
Cc1cc(=O)oc2c(CN3CC(C)OC(C)C3)c(O)c(Cl)cc12 (stereo unspecified) | i | -0.17 | -8 | -2.1 | -10 | 1
Cc1ccc(C(C(=O)NC2CCCC2)N(C(=O)Cc2cccs2)c2ccc(C)c(C)c2)o1 (stereo unspecified) | 63* | / | 0 | / | -4 | -15
O=C(NC12CC3CC(CC(C3)C1)C2)c1cc([N+](=O)[O-])ccc1N1CCOCC1 | 15 | 0.18 | 0 | 0.023 | -2 | 6
COc1ccc(CN(C(=O)CSc2nnc(-c3ccc(F)cc3)o2)c2ccc(F)cc2)cc1 | 17 | -1.2 | -1 | / | -9 | 31*
Cc1ccc(N(CCCCN2C(=O)c3ccccc3C2=O)C(=O)c2ccc(Cl)s2)cc1 | 50* | -1.4 | 6 | / | -22 | 12
Cc1oc(S(=O)(=O)N(C)C)cc1C(=O)Nc1ccc(Cl)cc1 | -2 | -0.5 | / | 0.55 | 0 | /
COc1ccc(-c2nc(NC(=O)c3n[nH]c(=O)c4ccccc34)sc2C)cc1 | -28 | -0.13 | -12 | 0.61 | -11 | 44*
CCNC(=S)Nc1cc(-c2ccc(Cl)cc2)[nH]n1 | -5 | -0.49 | 2 | 1.3 | -7 | 3
CC(C)(C)OC(=O)N1CCC[C@H]1c1nnc(SCc2cccc(Cl)c2)o1 | -63 | -1.3 | / | / | -8 | /
CCCCOc1cccc(OCC(=O)Nc2nc3ccccc3[nH]2)c1 | 3 | 0.47 | 6 | 0.56 | 9 | 4
Cc1ccc(C)n1-c1ccc(-c2nnc3n2CCCCC3)s1 | 6 | -0.74 | -10 | / | -14 | -10
CC1Cc2ccccc2N1C(=S)NC(=O)c1cccc(Br)c1 (stereo unspecified) | 9 | 63* | 4 | 10* | -4 | -10
COC(=O)c1ccccc1NC(=O)C1CCN(C(=O)c2cc(OC)c(OC)c(OC)c2)CC1 | -9 | 0.11 | 8 | / | 1 | 124*
S=c1[nH]nc(-c2ccco2)n1/N=C/c1cccc(Cl)c1Cl | 13 | 49* | -4 | 0.47 | / | -3
Fc1ccccc1COc1ccc(Br)cc1CNCc1cccnc1 | 33 | -1.3 | -4 | 0.045 | -3 | 6
CCn1c(=O)c(C(=O)CN2CCN(S(=O)(=O)c3cc(C)ccc3C)CC2)c(N)n(Cc2ccccc2)c1=O | -29 | 0.17 | 5 | -0.57 | 12 | -25
COC(=O)c1sc(C(C)(C)C)cc1CSc1ccccc1 | 11 | -0.9 | / | / | 2 | /
Cc1ccc(C)c(N2CCN(C(=O)Cc3ccc(-n4c(=O)[nH]c5ccsc5c4=O)cc3)CC2)c1 | -49 | -0.19 | 2 | 1.1 | -13 | 36*
O=[N+]([O-])c1ccccc1Oc1ccc(C(F)(F)F)cn1 | -22 | 0.57 | -9 | -0.38 | -3 | 1
O=C(Nc1nc(-c2cc(F)ccc2F)cs1)c1ccccn1 | 15 | 7.4* | 6 | 1.3* | -17 | -23
C=CCOc1ccc(Br)cc1/C=C1/SC(=Nc2ccc(C(=O)O)cc2)NC1=O | -61 | -3.6 | -5 | -0.75 | -12 | 32*
Cc1cccc(C)c1N1C(=O)c2ccccc2C1=O | 3 | / | -3 | 0.026 | -11 | 4
Cn1c(CNC(=O)c2ccco2)nnc1SCC(=O)N1c2ccccc2Sc2ccccc21 | 0 | -0.34 | -6 | 0.91 | 30* | -5
Cc1[nH]n(-c2ccccc2)c(=O)c1/C=N/c1ccccn1 | 1 | 18* | -2 | / | -1 | -4
C=CCOC(=O)C1=C(C)NC(=O)NC1c1ccc(OC(=O)c2ccco2)c(OC)c1 (stereo unspecified) | -22 | -3.3* | -2 | -0.8 | -16 | 6
SMILES | Calpain2 inh | Cl transport mod | PKD1 inh | ROMK mod | Mdm2 ligase inh | Arbovirus anti
NS(=O)(=O)c1ccc(-c2ccc(/C=N/NC(=O)c3ccccc3O)o2)cc1 | -18 | -0.41 | / | 0.15 | -4 | /
CCCc1cc(-c2n[nH]c(=S)n2C(C)c2ccccc2)cs1 (stereo unspecified) | 28 | 7.6* | 5 | 0.056 | -14 | 5
COc1ccc(-n2cccc2C=O)cc1 | 11 | 1.1 | -3 | 0.045 | / | -6
COC(=O)c1ccc(N2C(=O)C3CC(C)=C(C)CC3C2=O)cc1 (stereo unspecified) | 59* | / | 1 | / | -3 | 0
CC(=O)Nc1sc(/C(C#N)=C\c2cccc(Cl)c2)nc1-c1ccc(C)cc1 | -76 | 0.048 | -2 | / | -14 | -6
CCOC(=O)N1CCC(NC(=O)c2ccc3c(c2)ncn3C2CCCC2)CC1 | 77* | / | -15 | -0.42 | -20 | -4
C=C(C)Cn1cnc2cc(C)c(C)cc21 | -6 | / | -2 | / | 0 | 5
NC(=O)c1ccc(Oc2ccc(C(N)=O)cc2)cc1 | -18 | -0.56 | / | / | -19 | /
O=C(CSc1ccc2nnc(-c3cccnc3)n2n1)c1ccccc1 | -24 | -0.69 | 112* | -0.029 | -14 | 15
Cc1ccccc1CSc1nnc(-c2ccco2)n1Cc1ccco1 | 1 | / | 3 | -2.2 | -7 | 11
O=C(CSc1nnc2ccccn12)NNC(=O)c1ccc(F)cc1 | 21 | -0.013 | 3 | 0.51 | -5 | 9
Cc1cccc(C(=O)NC(=S)NNC(=O)c2ccc(Cl)cc2)c1 | -14 | 42* | 4 | 5.3* | -5 | -27
CCOC(=O)Cc1csc(NC(=S)NC(=O)c2ccc(C)cc2)n1 | 16 | 55* | -5 | / | -5 | -2
O=[N+]([O-])c1ccc(C2CCCC/C2=N/OCc2ccccc2F)c([N+](=O)[O-])c1 (stereo unspecified) | 7 | -1.3 | -8 | / | -11 | -1
C(=N\NCc1ccccc1)/c1ccc2nccnc2c1 | -30 | -1.6 | / | / | -13 | /
CN(C)Cc1c(O)c(Cl)cc2c3c(c(=O)oc12)CCCC3 | i | / | -1 | -0.6 | -20 | 32*
CN(CC(=O)N1CCCC1)S(=O)(=O)c1cc(Cl)ccc1Cl | -12 | / | -7 | -0.15 | -13 | 4
CCOC(=O)C1CN(S(=O)(=O)c2ccc(C)cc2)C1 | 53* | / | -4 | / | 10 | 14
CC1=C(C)/C(=N\OS(=O)(=O)c2ccccc2)C=CC1=O | -115 | / | -8 | -4.3* | -6 | -36
CCCCOc1ccc(CONS(=O)(=O)c2ccc(NC(C)=O)cc2)cc1Cl | 50* | -0.22 | 5 | / | -1 | -41
Cc1cc(C)n2nc(C(=O)OCC(=O)c3c[nH]c4ccccc34)nc2n1 | 16 | -0.14 | -7 | 1.4 | -4 | -1
COC(CNC(=O)c1ccc(-n2c(=S)[nH]c3ccccc3c2=O)cc1)OC | -5 | 1.4 | -4 | -1 | -13 | 1
Cc1csc2ncc(C(=O)N3CCc4ccccc43)c(=O)n12 | / | -2.8* | -4 | / | / | /
COc1ccc(-c2nnc(SCC(=O)c3ccc(C)o3)o2)cc1 | -6 | 0.53 | -2 | / | / | -2
CCC1=C2CC[C@H]3C(=O)N(CC)C(=O)[C@H]3[C@H]2[C@@]2(Cc3ccccc3)C(=NCCOC)OC(=O)N2C1=O | -18 | -0.86 | / | / | 15 | /
